The list is not random: actives were taken first. Their share in the collection is about 0.55%.
OXTR potentiator: human OXTR potentiation. CHO-OTR cells, Fluo-8 calcium fluorescence, potentiator mode; 0% = oxytocin EC15, 100% = EC100. activation, % at 3 µM. 320,000 compounds, 0.061% hits. AID 2445;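 active = activation above that plate's cutoff, the mean activation of tested compounds plus 3 SD, cut at about 6.6% in these data, passing the limit was not always enough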;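 also: 100% uses oxytocin at 75 nM as the full agonist control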
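Assay system: CHO cell line stably expressing human OTR. Reagent: EC15 oxytocin agonist. Dosing: single dose, 3.0 µM nominal final compound concentration. Timing: compound 6 min at room temperature before oxytocin, 100 s read. Signal: kinetic Fluo-8 calcium fluorescence. Controls: oxytocin EC15 low and EC100 high.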
zfTRPN1 agonist: zebrafish TRPN1 (NompC) channel agonism; HEK293 zebrafish TRPN1-YFP, Fluo-8 calcium fluorescence; 100% = response to 87 µM carbachol; activation, % at 3 µM; 220,000 compounds, 0.18% hits;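 active = activation above its plate's cutoff, the mean activation of test wells on that plate plus 3 SD, cut at about 19% in these data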;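 also: 0% = DMSO alone and 100% = 87 µM carbachol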
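System: zebrafish TRPN1-YFP in HEK293 cells / Dosing: 3 µM single point / Timing: dye loading 1 h at 37 °C, then 30 min room temperature / Signal: Fluo-8 calcium fluorescence, excitation 470-495 nm, emission 515-575 nm / Read-out basis: percent activation from peak over basal fluorescence ratio, control-normalized / Control set: high carbachol 87 µM, low DMSO alone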
OXTR ag: activates the human oxytocin receptor; P30559; CHO-OTR cells, Fluo-8 calcium fluorescence; normalized: DMSO 0%, oxytocin 100%; activation, % at 3 µM; 320,000 compounds, 0.32% hits; AID 2435;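 active = activation above the mean of all tested compounds plus 3 SD, cutoff set per screening run, cut at about 20% in these data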;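 also: peak over basal fluorescence ratio from a 100 s FLIPR kinetic read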
V1aR counter: activates human V1a receptor in oxytocin agonist counter-screen | 320,000 compounds, 0.25% hits | P37288 | activation, % at 3 µM | CHO-V1R cells, Fluo-8 calcium fluorescence, agonist mode; 0% DMSO, 100% 3 nM vasopressin;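 active = activation above the mean activation of all tested compounds plus 3 SD, per screening run, cut at about 20% in these data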;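 also: signal is peak over basal fluorescence ratio across a 100 second FLIPR read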
Target sequence (P37288 whole entry, looked up): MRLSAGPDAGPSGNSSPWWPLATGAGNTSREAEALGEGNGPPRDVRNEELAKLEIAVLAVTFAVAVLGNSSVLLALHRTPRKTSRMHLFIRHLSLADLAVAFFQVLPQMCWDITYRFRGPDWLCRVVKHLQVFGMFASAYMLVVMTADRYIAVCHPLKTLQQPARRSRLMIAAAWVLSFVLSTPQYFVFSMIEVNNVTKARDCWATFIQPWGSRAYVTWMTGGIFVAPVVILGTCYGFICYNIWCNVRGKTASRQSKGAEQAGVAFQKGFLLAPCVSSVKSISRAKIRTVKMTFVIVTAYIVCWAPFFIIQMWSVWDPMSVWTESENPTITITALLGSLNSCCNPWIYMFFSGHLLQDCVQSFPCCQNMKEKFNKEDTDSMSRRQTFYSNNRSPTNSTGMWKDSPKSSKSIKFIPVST
TRPML3 ag: human mucolipin-3 channel agonism. Q8TDD5. HEK293 TRPML3-YFP, Fluo-8 calcium fluorescence; 100% = the carbachol control signal. 220,000 compounds, 0.29% hits. activation, % at 3 µM;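 active = activation above its plate's cutoff, the mean activation of the plate's test wells plus 3 SD, cut at about 12% in these data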;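 also: 0% = DMSO only wells and 100% = carbachol wells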
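Test system: TRPML3-YFP stable HEK293 cells. Doses: single point at 3 µM. Incubation: dye loading 1 h 37 °C then 30 min ambient, 125 s read. Signal: Fluo-8 calcium dye fluorescence, ex 470-495, em 515-575 nm. Measure: percent activation from peak-to-basal fluorescence ratio, scaled between DMSO and carbachol.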
OXTR agonist cf: confirmation of human oxytocin receptor agonists; activation, % at 3 µM; shares compounds with OXTR ag; 390 compounds, 20% hits; CHO-OTR cells, Fluo-8 calcium fluorescence, agonist;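 active = mean activation above about 20% derived from the earlier single-dose screen, limit read from the data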;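 also: peak over minimum fluorescence ratio per well during a 100 second FLIPR read; 0% = DMSO alone and 100% = oxytocin high control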
V1aR counter 3x: activates V1a receptor in oxytocin agonist counter-screen. 390 compounds, 10% hits. shares compounds with OXTR ag. CHO-V1R cells, Fluo-8 calcium fluorescence. activation, % at 3 µM;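 active = mean activation over triplicate exceeds the hit threshold set in the earlier primary screen, cut at about 20% in these data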;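 also: peak over basal fluorescence ratio within a 100 second read; 0% = DMSO alone and 100% = 3 nM vasopressin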
OXTR pot cf: confirmation of human oxytocin receptor potentiators; AID 434985; CHO-OTR cells, Fluo-8 calcium fluorescence, potentiation; scaled from low-dose to maximal oxytocin; 180 tested, under 10 active; shares compounds with OXTR potentiator; activation, % at 3 µM;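 active = mean percent activation over triplicates above a cutoff set from solvent-only control plates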;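 also: compounds tested in the presence of an EC15 dose of oxytocin; 0% = EC15 oxytocin with DMSO and 100% = EC100 oxytocin with DMSO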
V1aR agonist cf: confirmation of human vasopressin V1a receptor agonists. CHO-V1R cells, Fluo-8 calcium fluorescence, agonist. AID 434964. shares compounds with V1aR counter. 180 compounds, 20% hits. activation, % at 3 µM;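 active = average activation exceeds primary screen hit cutoff, cut at about 21% in these data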;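 also: peak over basal fluorescence ratio during a 100 s FLIPR read; 0% = DMSO only wells and 100% = 3 nM vasopressin wells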
OXTR ag counter: activates oxytocin receptor in V1a agonist counter-screen | AID 434969 | activation, % at 3 µM | CHO-OTR cells, Fluo-8 calcium fluorescence | 180 compounds, 10% hits | shares compounds with V1aR counter;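 active = mean activation over three repeats above the cutoff from the earlier oxytocin receptor agonist screen, cut at about 20% in these data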;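 also: peak over minimum fluorescence ratio within a 100 second FLIPR read; 0% = DMSO only wells and 100% = oxytocin high control wells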
Active calls of the source: *; x = no result given.

SMILES	OXTR potentiator	zfTRPN1 agonist	OXTR ag	V1aR counter	TRPML3 ag	OXTR agonist cf	V1aR counter 3x	others
CCOc1cc2c(cc1OCC)-n1cccc1C(c1ccc(F)c(OC)c1)NC2 (centres undefined)	-7.1	x	22.3*	15.5	x	7.0	3.3
CN1CCN(c2ccc([N+](=O)[O-])c3no[n+]([O-])c23)CC1	-23.8	18.3	18.7	27.5*	6.3	x	x	V1aR agonist cf=5.1;OXTR ag counter=5.4
CN1CCN2c3ccc(N)cc3CC3(C(=O)NC(=O)NC3=O)C2C1 (centres undefined)	x	1.4	x	x	0.3	x	x
COc1ccc(C(c2c(O)c3ccccc3oc2=O)c2c(C)n(C)n(-c3ccccc3)c2=O)cc1 (centres undefined)	12.3*	0.1	-1.1	-1.1	0.3	x	x	OXTR pot cf=-10.3
CNc1ccc2oc(C[C@H]3O[C@@]4(CC[C@H]3C)O[C@H]([C@H](C)C(=O)c3ccc[nH]3)[C@H](C)C[C@H]4C)nc2c1C(=O)O	-25.9	x	74.7*	14.7	x	121.9*	134.0*
O=C(COc1ccc2ccccc2c1)N1CCN(Cc2c[nH]c3ccccc23)CC1	-17.9	0.9	24.0*	8.5	2.0	9.6	4.2
COc1ccc(-n2c(-c3ccccc3Br)nc3ccccc3c2=O)cc1	-7.0	x	-1.6	0.5	x	x	x
CC1(C)OC(c2ccccc2)=C/C(=C/C=C2C(=O)NC(=O)NC2=O)O1	-16.7	46.2*	11.1	21.9*	24.2*	x	x	V1aR agonist cf=37.3*;OXTR ag counter=25.5*
COc1ccc(-c2n(-c3ccccn3)c3ccccc3[n+]2-c2ccccn2)cc1	x	0.7	x	x	0.2	x	x
CC(=O)N(C1=NCCCS1)c1ccccc1Cl	-6.8	-0.9	-0.4	-0.1	0.1	x	x
CN(C)c1ccc(/C=C/[N+](=O)[O-])cc1	-5.9	11.3	18.4	29.4*	6.5	x	x	V1aR agonist cf=37.9*;OXTR ag counter=24.1*
CCCCn1c(=O)c(C(=O)NCc2ccccc2Cl)c(O)c2ccccc21	-22.6	x	38.0*	0.4	x	-0.2	0.6
CN1CCN(c2ccc(S(C)(=O)=O)cc2[N+](=O)[O-])CC1	-2.4	2.1	0.8	0.3	0.9	x	x
C[C@]12CC[C@H](O)C[C@H]1CC[C@@H]1[C@@H]2C[C@@H](O)[C@]2(C)[C@@H](C3=CC(=O)OC3)CC[C@]12O	-8.5	x	-0.7	0.4	x	x	x
Cn1cc(C(=O)OCC(=O)NC2(C#N)CCCC2)c2ccccc21	-4.8	x	1.7	1.3	x	x	x

Screening results: PubChem, The Scripps Research Institute Molecular Screening Center
